Screening data deposited in PubChem BioAssay by several laboratories.
HePTP inh: human HePTP phosphatase inhibition; P35236; recombinant HePTP phosphatase activity, OD absorbance; inhibition, % at 20 µM; hit rate 0.64% among 110,000; AID 521; in the data active means inhibition above about 50%;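 further: plate controls were vehicle for no effect and reference inhibitor for full effect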
Target sequence (P35236 whole entry, looked up): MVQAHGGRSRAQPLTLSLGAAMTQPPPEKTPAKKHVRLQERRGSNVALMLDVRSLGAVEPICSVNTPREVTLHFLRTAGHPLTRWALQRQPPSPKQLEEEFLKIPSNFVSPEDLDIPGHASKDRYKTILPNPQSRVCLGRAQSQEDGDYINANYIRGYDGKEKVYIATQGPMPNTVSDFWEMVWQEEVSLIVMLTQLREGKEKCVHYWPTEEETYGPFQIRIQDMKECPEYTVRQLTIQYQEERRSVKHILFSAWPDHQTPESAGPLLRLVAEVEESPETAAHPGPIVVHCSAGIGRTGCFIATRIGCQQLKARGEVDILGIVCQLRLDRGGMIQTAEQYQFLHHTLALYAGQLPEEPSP
Pyk2 oligo antag: antagonists of human Pyk2 oligomerization; Q14289; Q293 cells, Pyk2 FERM NanoBiT luminescence; hits give low values; z-score (the deposit names both 25 µM and 10 µM); hit rate 0.83% among 99,000; AID 1347419;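 active means Z-score of -3 or lower, scaled per plate to the spread of control and sample wells; inactive means z-score above -3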;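 further: negative z-score means lost luminescence so less FERM oligomerization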
PLK1 PBD inh: inhibitors of human Plk1 polo box domain binding; Plk1 PBD phosphopeptide binding, fluorescence polarization; inhibition, %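 (tested at about 20 µM)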; hit rate 0.13% among 97,000; AID 693; in the data active means inhibition above about 34%, passing the limit was not always enough
PLK1 kinase inh: PLK1 (human) kinase inhibition | inhibition, % at 10 µM | P53350 | hit rate 0.53% among 97,000 | recombinant PLK1 kinase, TR-FRET peptide phosphorylation | AID 619;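 active means inhibition of 50% or more in the single-concentration screen; inactive means inhibition below 50%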;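 further: 0% = DMSO max control and 100% = H-89 dihydrochloride min control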
AP ELISA ortho: orthogonal test for alternative complement pathway inhibitors | Human serum alternative complement pathway, LPS-coated ELISA, C3 deposition; tested in compound mixtures | inhibition, % at 5 µM | hit rate 0.08% among 62,000;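 active means inhibition above 30% in each of the two pooled mixtures holding the compound, so the lower value exceeds 30%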;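 further: 0% = serum in Mg-EGTA without compound and 100% = EDTA serum blank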
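Assay system: Human serum alternative complement pathway, C3 deposition on LPS-coated wells | Incubation: 1 h serum-compound exposure at 37 °C | Doses: 5 µM per compound in ten-compound mixtures | Read-out: Percent inhibition | Technique: ELISA with HRP anti-human C3 antibody, TMB substrate, absorbance 450 nm | Replication: Two pool placements per compound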
HEK293 NFkB inh: inhibitors of the PMA/ionomycin-induced NF-kB reporter in HEK293 cells. HEK-293 NF-kB luciferase reporter, luminescence. inhibition, % at 3 µM. hit rate 0.21% among 62,000;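 active means inhibition above the mean of all tested compounds plus 3 SD, cut at about 40% in these data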;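 further: 0% = stimulated DMSO wells and 100% = 10 µM reference inhibitor 5653914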
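System – HEK-293 cells with stable firefly luciferase reporter driven by four HIV NF-kB elements · Doses – one dose, 3 µM · Schedule – 1 h compound pre-incubation, 16 h PMA/ionomycin at 37 °C · Technique – luminescence from luciferase substrate reagent · Measure – percent inhibition normalized per plate to DMSO and reference-inhibitor controls · Replicates – tested once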
* hit, by the source's call; nt = no result shown. This is a sample that favours compounds with a hit; in the whole collection about 1.5% have one here.

SMILES	HePTP inh	Pyk2 oligo antag	PLK1 PBD inh	PLK1 kinase inh	AP ELISA ortho	HEK293 NFkB inh
O=C(O)c1ccc2c(c1)C(=O)N(c1ccc(-c3nnc(-c4ccccc4)o3)cc1)C2=O	101.9*	nt	nt	nt	nt	nt
CN1CCN(C(=O)c2c(NC(=O)c3ccco3)sc3c2CCC(C(C)(C)C)C3)CC1 (centres undefined)	8.7	-4.61*	-8.3	-14.0	6.9	11.9
CC(C)c1ccc(NC2=NS(=O)(=O)c3cc([N+](=O)[O-])ccc32)cc1	0.6	nt	nt	nt	nt	nt
CNc1ccc2c(O)cc(S(=O)(=O)O)cc2c1	54.4*	nt	nt	nt	nt	nt
CC(=O)Nc1ccc(S(=O)(=O)/N=C2\C=CC(=O)c3ccccc32)cc1	8.0	nt	nt	nt	nt	nt
O=C(N/N=C\c1ccc(F)cc1)C(Nc1cc([N+](=O)[O-])ccc1O)c1ccccc1 (centres undefined)	-1.6	nt	nt	nt	nt	nt
O=C(CCCn1c(=S)[nH]c2ccccc2c1=O)N1CCN(c2cccc(Cl)c2)CC1	nt	-3.02*	9.6	-11.3	nt	nt
Cc1ccc(OCCc2c(C)n[nH]c2C)c(Cl)c1	104.7*	nt	nt	nt	nt	nt
O=C(Cc1ccccc1)Nc1ccc(Cl)cc1C(=O)O	4.8	nt	nt	nt	nt	nt
COc1cc(C=C2C(=O)NC(=S)NC2=O)ccc1OCc1ccc(C(=O)O)cc1	-15.6	nt	nt	nt	nt	nt
O=C(COC(=O)c1cc(=O)[nH]c2ccccc12)NC(=O)NC1CCCCC1	11.5	-3.7*	-5.0	-7.2	3.2	6.6
COC(=O)C1=C(C)OC(N)=C(C#N)C1c1cccnc1 (centres undefined)	nt	0.22	4.5	-9.4	nt	nt
Cc1ccc(-c2nc(CSCC(=O)N3CCN(c4ccccn4)CC3)c(C)o2)cc1	-5.4	nt	-23.2	-14.2	2.8	13.1
O=C(NCc1ccco1)c1nn2c(C(F)(F)F)cc(-c3ccccc3)nc2c1Cl	13.2	nt	nt	nt	nt	nt
O=C(CSCC(=O)Nc1ccccc1[N+](=O)[O-])Nc1ccccc1	-4.1	nt	nt	nt	nt	nt
CCOc1ccc(-c2nc(CSCC(=O)N3CCN(c4cccc(OC)c4)CC3)c(C)o2)cc1	10.7	nt	-5.3	63.7*	-9.1	8.0
CCn1c(SC(C)C)nnc1-c1c[nH]c2ccccc12	1.6	nt	-8.9	64.7*	30.0	5.5
Cc1ccsc1C1C2=C(CC(C)(C)CC2=O)Nc2ncnn21 (centres undefined)	-7.7	nt	-14.0	26.1	-9.4	18.6
O=C(CC1S/C(=N\N=C\c2cccs2)NC1=O)Nc1ccccc1C(F)(F)F (centres undefined)	5.4	nt	nt	nt	nt	nt
O=C(NC(NC(=O)c1ccco1)c1ccc(Br)cc1)c1ccco1	104.4*	nt	nt	nt	nt	nt
Cc1[nH]nc(-c2ccc(OCc3cnn(-c4ccccc4)c3)c(C)c2O)c1Oc1ccccc1	nt	-0.5	14.3	-8.4	nt	nt
COc1ccc(CN2C(=O)C(O)(CC(=O)c3ccc4c(c3)OCO4)c3ccccc32)cc1OC (centres undefined)	nt	0.42	29.1	2.9	nt	nt
CC(=O)Oc1ccc2ccccc2c1C(NC(=O)Cc1ccccc1)c1ccc(Cl)cc1 (centres undefined)	nt	-4.03*	16.4	-11.7	nt	nt
COc1ccc(NC(=O)C(=O)NCCN2CCN(S(=O)(=O)c3ccccc3)CC2)cc1	1.0	nt	nt	nt	nt	nt
O=C(O)C1C2C=CC3(CN(Cc4ccco4)C(=O)C13)O2 (centres undefined)	5.5	nt	2.2	58.5*	11.3	-2.5
SMILES	HePTP inh	Pyk2 oligo antag	PLK1 PBD inh	PLK1 kinase inh	AP ELISA ortho	HEK293 NFkB inh
O=C(NCCCn1ccnc1)C(O)(c1ccccc1)c1ccccc1	55.8*	nt	nt	nt	nt	nt
CCC(Oc1ccccc1)C(=O)Nc1cc(Cl)ccc1C (centres undefined)	2.0	nt	nt	nt	nt	nt
COc1ccc(C(c2nnnn2Cc2cccs2)N2CCN(c3ccccc3F)CC2)cc1 (centres undefined)	0.6	-3.87*	7.5	-8.6	10.9	14.1
COc1ccc(S(=O)(=O)N(CC(=O)NCCc2ccccc2)Cc2ccccc2)cc1	8.9	nt	nt	nt	nt	nt
COc1cc(/C=N\N2CCN(Cc3ccc(C)cc3)CC2)cc(Br)c1O	77.2*	nt	nt	nt	nt	nt
CCCCn1c(SCc2c(C)noc2C)nc2cc(S(N)(=O)=O)ccc21	2.6	1.18	18.6	-3.8	27.4	41.7*
Cc1[nH]nc(-c2ccc(O)c(C)c2O)c1Oc1ccccc1	nt	-3.37*	8.2	3.2	nt	nt
CCC1(C)C2(C#N)C(N)=NC(OC)(OC)C12C#N (centres undefined)	5.1	0.69	2.1	1.5	32.2*	nt
CC(=O)c1ccc(NC2=NC(C)(C)Cc3ccccc32)cc1	3.0	nt	nt	nt	nt	nt
COc1ccc(C2(O)CC3CCC(C2)N3c2nc(C)cc(C)c2C#N)cc1 (centres undefined)	3.7	-3.01*	-7.9	-1.6	25.1	19.9
CCCCNCc1cc(Br)c(OCc2cccs2)c(OC)c1	nt	0.93	23.5	-1.9	nt	nt
